Source: publication PMC8559613 (Journal of biomolecular screening, 2016)

How the values were obtained:
KLE cells [1] = experiment: Annexin V-FITC/PI apoptosis assay in KLE cells; format: cell-based, human; details: for pro-apoptotic effect (early apoptotic cell population relative to untreated cells): 50 μM, without α-NF, 24, 48 and 72 h; for concentration dependence of pro-apoptotic effect: 10, 50 and 100 μM, without α-NF, 72 h
Outline: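 KLE cells grown in DMEM/F-12 (1:1) with 10% FBS were seeded in 6-well plates and used on day 7 post-seeding. Prodrug was given without α-NF at 50 μM for 24, 48 or 72 h, or at 10, 50 or 100 μM for 72 h. Controls received no prodrug. Cells were double-stained with Annexin V-FITC/PI and run on flow cytometry. % early apoptotic cells was compared with untreated controls by one-way ANOVA with Dunnett post test. Triplicate or quadruplicate.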

KLE cells [2] = format: cell-based
KLE cells [3] = experiment: Cell cycle analysis; format: cell-based, human; details: 72 h; for % of cells in >4N / % of cells in G0/G1 / % of cells in G2/M / % of cells in S / % of cells in Sub-G1: mean ± SD; for cell cycle effects in CYP1B1-inhibited KLE cells / cell cycle effect in KLE cells compared to untreated cells: 10 and 100 μM
Outline: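 KLE cells, day 7 post-seeding, exposed to 10 or 100 μM prodrug with or without 10 μM α-NF for 72 h; untreated cells received no prodrug. Cells harvested, fixed in 70% (v/v) ethanol at −20°C overnight, then stained with PI/RNase buffer for 30 min at room temperature. DNA content read by flow cytometry. Run in triplicate or quadruplicate.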

[4] = after the 14th daily oral administration of 6 mg/kg, vervet monkeys; cited from earlier work
[5] = Resazurin cytotoxicity assay in wild-type HEK293T cells; format: cell-based; details: human
Outline: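 Untransfected HEK293T cells in DMEM with 10% FBS, seeded at 5,000 cells/well and held 24 h. Prodrug given at 0–100 μM with medium changed daily for 69 h. Resazurin (0.01% w/v) added for a further 3 h (72 h total). Fluorescence read at ex 565/em 595 nm. IC50 from variable-slope dose-response fit. Controls: 0.1% DMSO vehicle and 2% Triton X-100.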

[6] = Resazurin cytotoxicity assay in HepaRG cells; format: cell-based; details: human
Outline: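 HepaRG cells grown 2 weeks in Growth medium, then 2 weeks in Differentiation medium, then seeded at 5,000 cells/well. Prodrug given at 0–100 μM with medium changed daily for 69 h. Resazurin (0.01% w/v) added for a further 3 h (72 h total). Fluorescence read at ex 565/em 595 nm. IC50 from variable-slope dose-response fit. Controls: 0.1% DMSO vehicle and 2% Triton X-100.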

[7] = Resazurin cytotoxicity assay in CYP1B1-transfected HEK293T cells; format: cell-based; details: human, HEK293T cells transfected with CYP1B1
CYP1B1 = experiment: EROD activity assay in KLE cells; format: cell-based; details: human, probe 7-ER (0.8 μM)
[8] = 100 μM prodrug, with 10 μM α-NF

SMILES | pro-apoptotic effect (early apoptotic cell population relative to untreated cells) (KLE cells [1]) | concentration dependence of pro-apoptotic effect (KLE cells [1]) | % of cells in >4N (KLE cells [3]; 10 μM prodrug, with 10 μM α-NF) [%] | % of cells in G0/G1 (KLE cells [3]; 10 μM prodrug, with 10 μM α-NF) [%] | % of cells in G2/M (KLE cells [3]; 10 μM prodrug, with 10 μM α-NF) [%] | % of cells in S (KLE cells [3]; 10 μM prodrug, with 10 μM α-NF) [%] | % of cells in Sub-G1 (KLE cells [3]; 10 μM prodrug, with 10 μM α-NF) [%] | % of cells in >4N (KLE cells [3]; 10 μM prodrug, without α-NF) [%] | % of cells in G0/G1 (KLE cells [3]; 10 μM prodrug, without α-NF) [%] | % of cells in G2/M (KLE cells [3]; 10 μM prodrug, without α-NF) [%] | % of cells in S (KLE cells [3]; 10 μM prodrug, without α-NF) [%] | % of cells in Sub-G1 (KLE cells [3]; 10 μM prodrug, without α-NF) [%] | % of cells in >4N (KLE cells [3]; [8]) [%] | % of cells in G0/G1 (KLE cells [3]; [8]) [%] | % of cells in G2/M (KLE cells [3]; [8]) [%] | % of cells in S (KLE cells [3]; [8]) [%] | % of cells in Sub-G1 (KLE cells [3]; [8]) [%] | % of cells in >4N (KLE cells [3]; 100 μM prodrug, without α-NF) [%] | % of cells in G0/G1 (KLE cells [3]; 100 μM prodrug, without α-NF) [%] | % of cells in G2/M (KLE cells [3]; 100 μM prodrug, without α-NF) [%] | also measured
CON=C(N)c1ccc(-c2ccc(-c3ccc(C(N)=NOC)cc3)o2)cc1 [DB289, 2,5-bis[4-amidinophenyl]furan-bis-O-methylamidoxime] | significant increase in the early apoptotic cell population | concentration-dependent pro-apoptotic effects | 5.3 ± 1.0 | 39.5 ± 0.6 | 39.3 ± 2.9 | 9.8 ± 1.4 | 5.4 ± 0.0 | 1.7 ± 0.6 | 40.0 ± 1.7 | 45.0 ± 5.2 | 5.3 ± 1.1 | 5.1 ± 1.4 | 3.6 ± 0.4 | 43.2 ± 3.4 | 42.4 ± 2.6 | 6.1 ± 1.1 | 4.7 ± 1.0 | 4.5 ± 1.3 | 43.2 ± 0.8 | 39.5 ± 0.2 | viability of KLE cells (KLE cells [2]; 50 μM prodrug, KLE cells without α-NF, normalized to vehicle control): 21%; % of cells in S (KLE cells [3]; 100 μM prodrug, without α-NF): 8.3 ± 1.0 %; % of cells in Sub-G1 (KLE cells [3]; 100 μM prodrug, without α-NF): 4.5 ± 0.7%; cell cycle effects in CYP1B1-inhibited KLE cells (KLE cells [3]; with 10 μM α-NF): absent; cell cycle effect in KLE cells compared to untreated cells (KLE cells [3]; without α-NF): concentration-dependent G0/G1 cell cycle arrest
CONC(=N)c1ccc(-c2ccc(-c3ccc(C(=N)NOC)cn3)o2)cc1 [DB844, N-methoxy-6-{5-[4-(N-methoxyamidino)phenyl]-furan-2-yl}-nicotinamidine] | significant increase in the early apoptotic cell population | concentration-dependent pro-apoptotic effects | 4.9 ± 0.9 | 41.1 ± 1.5 | 40.7 ± 2.9 | 7.9 ± 1.5 | 4.1 ± 1.1 | 6.3 ± 1.9 | 38.7 ± 2.1 | 47.3 ± 0.5 | 8.0 ± 1.4 | 4.6 ± 0.8 | 3.4 ± 0.6 | 43.3 ± 0.4 | 41.8 ± 1.1 | 5.6 ± 0.7 | 4.3 ± 0.9 | 3.7 ± 0.9 | 43.9 ± 1.2 | 40.6 ± 1.3 | average maximal plasma concentration [4]: 0.43 µM; % of cells in S (KLE cells [3]; 100 μM prodrug, without α-NF): 6.6 ± 1.1 %; % of cells in Sub-G1 (KLE cells [3]; 100 μM prodrug, without α-NF): 5.3 ± 1.5%; cell cycle effects in CYP1B1-inhibited KLE cells (KLE cells [3]; with 10 μM α-NF): absent; cell cycle effect in KLE cells compared to untreated cells (KLE cells [3]; without α-NF): concentration-dependent G0/G1 cell cycle arrest; IC50 at 72 h [5]: 37.9 ± 0.9 µM; IC50 at 72 h [6]: 76.3 ± 1.6 µM; IC50 at 72 h [7]: 38.8 ± 0.9 µM
O=c1cc(-c2ccccc2)oc2c1ccc1ccccc12 [α-NF, α-naphthoflavone] | – | – | – | – | – | – | – | – | – | – | – | – | – | – | – | – | – | – | – | – | inhibition at 24 h, 1 μM (CYP1B1): 81%; cytotoxic effect on KLE cells (KLE cells [2]; α-NF up to 15 μM): did not show any cytotoxic effect
